Assay results published in ChEMBL document CHEMBL1151222, “A new lariciresinol-type butyrolactone lignan derived from hydroxymatairesinol and its identification in spruce wood” (J Nat Prod, 2004).

Tests used:
Design in all cases: dose 50 mg/kg, route oral
Details in all cases: in vivo
Rattus norvegicus [1] = test: Metabolic stability in Sprague-Dawley rat assessed as urinary excretion of allo-hydroxymatairesinol at 50 mg/kg, po after 48 hrs; format: ADME, organism-based, Urine
Method in brief: (§1)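 Five female Sprague-Dawley rats on RM1 diet received a single oral gavage of the lignan preparation in vehicle at 50 mg/kg. Individual 48 h urine was hydrolysed enzymatically, solid-phase extracted at pH 4.0 and measured by negative-ion HPLC-MS/MS MRM against calibration curves in spiked blank rat urine. Background was subtracted. Excretion is excreted molar amount per administered molar amount of that same component, reported as mean ± SD.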

Rattus norvegicus [2] = test: Metabolic stability in Sprague-Dawley rat assessed as conversion to allo-hydroxymatairesinol level at 50 mg/kg, po after 48 hrs; format: ADME, organism-based
Method in brief: (§2)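 Five female Sprague-Dawley rats were kept on RM1 diet before and during the study. A knotwood-derived lignan preparation was given once by oral gavage in vehicle at 50 mg/kg, and individual urine was collected over 48 h. Urine was enzymatically hydrolysed, solid-phase extracted at pH 4.0 and analysed by negative-mode HPLC-ESI-MS/MS MRM. Pre-dose background was subtracted. Conversion is excreted molar amount per total administered molar amount, reported as mean ± SD.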

Rattus norvegicus [3] = test: Metabolic stability in Sprague-Dawley rat assessed as urinary excretion of isohydroxymatairesinol at 50 mg/kg, po after 48 hrs; format: ADME, organism-based, Urine; method in brief: as §1
Rattus norvegicus [4] = test: Metabolic stability in Sprague-Dawley rat assessed as conversion to isohydroxymatairesinol level at 50 mg/kg, po after 48 hrs; format: ADME, organism-based; method in brief: as §2
Rattus norvegicus [5] = test: Metabolic stability in Sprague-Dawley rat assessed as urinary excretion of hydroxymatairesinol at 50 mg/kg, po after 48 hrs; format: ADME, organism-based, Urine; method in brief: as §1
Rattus norvegicus [6] = test: Metabolic stability in Sprague-Dawley rat assessed as conversion to hydroxymatairesinol level at 50 mg/kg, po after 48 hrs; format: ADME, organism-based; method in brief: as §2

Question: How did the Activity (Rattus norvegicus [1]) turn out when `COc1cc(C[C@H]2C(=O)OC[C@@H]2[C@@H](O)c2ccc(O)c(OC)c2)ccc1O` was run?
Answer: 14.3%

Question: And the Activity (Rattus norvegicus [2])?
Answer: 1400 nmol

Question: Which results are given for `COc1cc(C[C@H]2C(=O)O[C@H](c3ccc(O)c(OC)c3)[C@H]2CO)ccc1O` [ISOHYDROXYMATAIRESINOL]?
Answer: Activity (Rattus norvegicus [3]): 5.9%; Activity (Rattus norvegicus [4]): 39 nmol

Question: How did the Activity (Rattus norvegicus [5]) turn out when `COc1cc(C[C@H]2C(=O)OC[C@@H]2[C@H](O)c2ccc(O)c(OC)c2)ccc1O` [HYDROXYMATAIRESINOL] was run?
Answer: 6%

Question: And the Activity (Rattus norvegicus [6])?
Answer: 1100 nmol
